# Bioassay records: PubChem BioAssay, Broad Institute
# The list is a sample of the results.
# PGC1a Ac signal = compounds raising PGC1a acetylation signal, primary screen, PGC1a modulator project, cell-based, U2OS, AlphaScreen, signal-increasing mode; overnight; activation, % at 15.6 µM; 350,000 compounds, 0.21% hits; AID 651723, 2012;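 active = every replicate reaching activation of at least 50%, whatever the mean replicate activation; inconclusive = replicates that disagree or another doubt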;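 also: hits raise the AlphaScreen acetylation signal above neutral controls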
#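 System: Flag-PGC1a/GCN5 U2OS cells | Quantity: 7000 cells/well | Times: Overnight compound treatment, 37 °C | Measured by: AlphaScreen proximity luminescence, anti-acetyl-lysine antibody | Dosing: One concentration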
# G6PC hep suppr = suppressors of forskolin-stimulated G6PC mRNA, dose response, PGC-1a acetylation activator project, cell-based, hepatocytes, RT-qPCR, cherry-picked samples | shares compounds with PGC1a Ac signal | primary mouse hepatocytes | G6PC suppression (normalized activity, % of positive control; higher = more suppression), % at 26 µM | 240 tested, under 10 active | AID 743463, 2014;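 active = dose curves showing G6PC suppression whose half-maximal dose is at most twice the top valid dose; inconclusive = flat curves with moderate negative activity, or unreliable fits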;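 also: G6PC expression relative to GAPDH housekeeping gene as delta delta Ct; 0% = median of neutral control wells and 100% = median of positive control wells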
# Hep PCK1 suppr = suppression of PCK1 mRNA in primary hepatocytes, dose response, PGC-1a acetylation activator project, cell-based, primary mouse hepatocytes, RT-qPCR, cherry-pick; shares compounds with PGC1a Ac signal; PCK1 expression decrease, unspecified at 26 µM; 230 tested, under 10 active; forskolin-stimulated;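 active = compounds lowering PCK1 expression whose fitted half-maximal concentration is at most twice the top tested dose; inconclusive = flat fit with moderate opposite-direction effect, or poor fit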;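 also: values are delta delta Ct of PCK1 relative to GAPDH; higher delta delta Ct means lower PCK1 expression so positive values indicate hits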
# Hep PGC-1a down = suppression of PGC-1a mRNA in primary hepatocytes, dose response, PGC-1a acetylation activator project, cell-based, primary mouse hepatocytes, RT-qPCR, cherry-pick; shares compounds with PGC1a Ac signal; PGC-1a mRNA qPCR, forskolin; top dose 26 µM; max activity (PGC-1a expression decrease), %; 240 tested, under 10 active;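 active = compound lowering PGC-1a expression with fitted half-maximal concentration at most twice its top tested dose; inconclusive = flat curve with moderate opposite-direction effect, or poor fit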;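 also: 0% = neutral control wells median and 100% = positive control wells median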
# * hit, by the source's call; i = inactive; ? = inconclusive; nt = no result given.
SMILES,PGC1a Ac signal,G6PC hep suppr,Hep PCK1 suppr,Hep PGC-1a down
C[C@H](CO)N1C[C@H](C)[C@H](CN(C)Cc2ccc(Oc3ccccc3)cc2)Oc2c(NC(=O)Nc3ccc4c(c3)OCO4)cccc2C1=O,-40,nt,nt,nt
CC1CCCN(C(=O)Cc2ccc(F)cc2)C1 (stereo not given),-75,nt,nt,nt
C[C@H]1CN([C@@H](C)CO)S(=O)(=O)c2ccc(C#CCN(C)C)cc2O[C@@H]1CN(C)Cc1ccc2c(c1)OCO2,?,304,132,45
N#C[C@H]1[C@H](c2ccc(C#CC3CCCC3)cc2)[C@H](CO)N1C(=O)Cc1ccccn1,-59,nt,nt,nt
CCOC(=O)C1=CC[C@@H](c2ccc(F)cc2)N(S(=O)(=O)c2ccc(C)cc2)[C@H]1c1ccccc1,90*,nt,34,93
CN(C)CCCNc1cc(-c2ccccc2)nc2cc(-c3cccc(F)c3)nn12,?,i,?,?
Cc1ccc(NC(=O)CN2CCC(NC(=O)Cc3ccccc3)CC2)c(C)c1,141*,23,14,38
CC(=O)CS(=O)(=O)c1ccc(Oc2ccc(S(=O)(=O)CC(C)=O)cc2)cc1,-41,nt,nt,nt
Cc1ccc(-n2cccn2)c(CN2CCCC(C(=O)c3sccc3C)C2)c1 (stereo not given),68*,nt,nt,?
COC(=O)[C@H](Cc1ccccc1)N(C)S(=O)(=O)c1cccc(S(=O)(=O)N(C)[C@@H](Cc2ccccc2)C(=O)OC)c1,?,-83,nt,?
CSc1nsc(SC)c1NC(=O)Nc1ccccc1C,-103,-16,21,56
C=CCOC(=O)C1=C(C)NC(SCC)=C(C#N)C1c1ccc(Cl)cc1 (stereo not given),-45,nt,nt,nt
CCOC(=O)C1=C[C@@H](C(C)C)N(S(=O)(=O)c2ccc(C)cc2)[C@H]1c1ccc(C(F)(F)F)cc1,131*,-32,22,58
COc1ccc(Cn2nnnc2CN(Cc2cc3ccc(C)cc3[nH]c2=O)C2CCCC2)cc1,-42,nt,nt,nt
C[C@@H]1CN([C@@H](C)CO)C(=O)c2cc(C#CCN(C)C)cnc2O[C@H]1CN(C)Cc1ccc(F)cc1,-48,nt,nt,nt
Nc1cc2nsnc2cc1Br,-60,nt,nt,nt
Cc1ccc(NC(=O)c2ccc(NCC3CCCO3)c([N+](=O)[O-])c2)cc1Cl (stereo not given),-43,nt,nt,nt
COc1ccc(/C=N/NC(=O)c2cccnc2)cc1CN1CCOCC1,-42,nt,nt,nt
CCOC(=O)c1sc2nc(C)nc(NCc3ccccc3OC)c2c1C,-63,101,149,129
COc1ccccc1-c1ccc2c(c1)O[C@@H](CN(C)Cc1ccc3c(c1)OCO3)[C@@H](C)CN([C@@H](C)CO)S2(=O)=O,65*,553,110,54
COc1ccc(C(=O)Nc2cc(Cl)ccc2-n2cncn2)c(OC)c1OC,-47,nt,nt,nt
CCOc1ccc2nc(NCCNC(=O)Nc3ccccc3)c(C#N)cc2c1,-64,nt,nt,nt
CCC(=O)Nc1ccnc(-c2cccnc2)n1,-42,nt,nt,nt
CCn1c(=O)c2c(cnn2C)c2ccccc21,-30,nt,nt,nt
OC[C@@H]1[C@H](c2ccc(C#CC3CCCC3)cc2)[C@H]2CN(CCC(F)(F)F)CCCCN12,-81,nt,nt,nt
SMILES,PGC1a Ac signal,G6PC hep suppr,Hep PCK1 suppr,Hep PGC-1a down
CCOC(=O)C1=C(Nc2ccccc2)OCC1=O,-47,nt,nt,nt
O=C(CCc1nc2ccccc2c(=O)[nH]1)Nc1ccc(N2CCCCC2)cc1,100*,42,nt,87
Cc1ccc(C2CC2c2n[nH]c(=S)n2-c2ccc(Cl)cc2)cc1 (stereo not given),-45,nt,nt,nt
C[C@@H]1CN([C@H](C)CO)C(=O)c2cc(C#CC(C)(C)O)cnc2O[C@H]1CN(C)C(=O)c1ccccc1F,-50,nt,nt,nt
COc1ccccc1-c1ccc2c(c1)C(C)(Cc1ccc(OC(F)(F)F)cc1)C(=O)N2 (stereo not given),?,-17,52,51
CC(C)(C)Cc1nnc(NS(=O)(=O)c2ccc(F)cc2)s1,-43,nt,nt,nt
COc1cc(C2Nc3cccc4cccc(c34)N2)cc(OC)c1OC(C)=O,-45,nt,nt,nt
COc1ccc(C2CC(=O)N(C)c3ccccc3S2)cc1 (stereo not given),-41,39,45,57
O=C(Nc1ccc(F)cc1)N[C@H]1C=C[C@H](CC(=O)N2CCCCC2)O[C@H]1CO,-43,nt,nt,nt
CCn1c(SCC(N)=O)nnc1C(C)C,-44,nt,nt,nt
CC(C)(C)c1ccc2c(c1)OC(C(=O)N/N=C/c1ccc([N+](=O)[O-])o1)CO2 (stereo not given),165*,nt,nt,nt
O=C(C[C@H]1C=C[C@H](NC(=O)Nc2ccc(C(F)(F)F)cc2)[C@@H](CO)O1)NCc1ccccn1,-43,nt,nt,nt
CCOc1ccc(N(C)S(=O)(=O)c2cc(-c3cc(C)no3)ccc2C(C)C)cc1,65*,nt,nt,?
O=C(COC(=O)c1cc[n+]([O-])cc1)Nc1cccc(Cl)c1Cl,-48,nt,nt,nt
